For test [1], the system named is RAW264.7. In words: Antiinflammatory activity in mouse RAW264.7 cells assessed as inhibition of LPS-induced PGE2 production preincubated for 1 hr followed by LPS challenge for 24 hrs by ELISA method. It is filed as functional, cell-based. In outline: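 RAW 264.7 cells in DMEM with 10% FBS, plated at 2 × 10^5 cells/mL and incubated overnight. Pretreated with compound (15, 30 or 60 μM) for 1 h, then LPS 10 ng/mL for 24 h. PGE2 measured by competitive colorimetric ELISA, TNF-α and IL-6 by ELISA, in diluted medium. NS-398 3 μM as positive control for PGE2. Mean ± SD, three independent experiments; IC50 given for PGE2.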
A general note: An ELISA detects its analyte on a solid surface through an enzyme-linked reagent.

Test [2] relates to RAW264.7. In words: Antiinflammatory activity in mouse RAW264.7 cells assessed as inhibition of LPS-induced nitric oxide production preincubated for 1 hr followed by LPS challenge for 24 hrs by Griess assay. It is filed as functional, cell-based. In outline: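 RAW 264.7 cells plated at 2 × 10^5 cells/mL and incubated overnight. Compound given at 15, 30 or 60 μM for 1 h, then LPS 10 ng/mL for 24 h. Nitrite in the medium measured by Griess reagent (10 min, room temperature, A540) against a NaNO2 standard. L-NIL 20 μM as positive control; IC50 derived; three independent experiments.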
Background: The Griess reaction detects nitrite, a stable product of nitric oxide.

Test [3] has as its system Rattus norvegicus. In words: Antiinflammatory activity in Sprague-Dawley rat assessed as inhibition of croton oil-induced ear edema at 100 mg/kg, po administered 1 hr before croton oil challenge measured after 3 hrs post challenge. It is filed as functional. In outline: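 Croton-oil ear edema in male SD rats: ibuprofen 100 mg/kg p.o. given as reference. Croton oil (5% in 100 μL acetone) applied to the right ear, acetone to the left. Thickness of 6 mm ear punches measured 3 h after application; seven rats per group.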

Test [4] deals with Rattus norvegicus. The test is described as follows: Antiinflammatory activity in Sprague-Dawley rat assessed as reduction in carrageenan induced paw edema at 100 mg/kg, po administered 1 hr before carrageenan challenge measured at 3 hrs post challenge. The class given is functional. In outline: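 Carrageenan paw edema in SD rats: ibuprofen 100 mg/kg p.o. as reference. Carrageenan (1% in saline, 0.1 mL) injected into the right hind paw. Volume measured by plethysmometer at 1, 3 and 5 h; seven rats per group.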
For orientation: Carrageenan injected into the paw causes an acute inflammation.

In the case of `Cc1cc(=O)c2c(O)cc(O)c([C@@H]3O[C@H](CO)[C@@H](O)[C@H](O)[C@H]3O)c2o1`, the IC50 in the test with RAW264.7 [1] was 46 µM; with RAW264.7 [2], over 60 µM.

With `CC(C)Cc1ccc(C(C)C(=O)O)cc1` (centres undefined) [IBUPROFEN], the figures for the inhibition in vivo at 100 mg/kg in the test with Rattus norvegicus [3] and with Rattus norvegicus [4] were 78.2% and 68%, respectively.

As a reminder, the IC50 is the concentration that gives 50% inhibition. In general, inhibition in vivo refers to the relative decrease from the control value, in per cent.

Source of the values: ChEMBL document CHEMBL4477178, “Biflorin, Isolated from the Flower Buds of Syzygium aromaticum L., Suppresses LPS-Induced Inflammatory Mediators via STAT1 Inactivation in Macrophages and Protects Mice from Endotoxin Shock” (J Nat Prod, 2016).
